Data as given in ChEMBL document CHEMBL1221233, “4''-O-(omega-Quinolylamino-alkylamino)propionyl derivatives of selected macrolides with the activity against the key erythromycin resistant respiratory pathogens” (2010).
Values after ≈ are worked out from the molar mass of the structure shown.

How the values were obtained:
Type in all cases: functional
[1] = test system: Staphylococcus aureus; assay: Antibacterial activity against efflux-mediated macrolide-resistance Staphylococcus aureus PK1 by broth microdilution method
Outline: (§1)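 Staphylococci were grown on Mueller-Hinton agar and then tested by CLSI-guideline broth microdilution against two-fold serial dilutions of compound. The result was recorded as the minimum inhibitory concentration.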

[2] = test system: Haemophilus influenzae; assay: Antibacterial activity against Haemophilus influenzae ATCC 49247 by broth microdilution method
Outline: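 MIC by broth microdilution following CLSI guidelines, expressed in units of lg/mL. Twofold dilutions prepared in 96-well plates. H. influenzae grown on Mueller-Hinton chocolate agar before testing.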

[3] = test system: Staphylococcus aureus; assay: Antibacterial activity against inducible resistance to macrolide, licosamide and streptogramin Staphylococcus aureus 90256 by broth microdilution method; outline: as §1
[4] = test system: Streptococcus pneumoniae; assay: Antibacterial activity against constitutive MLS resistance Streptococcus pneumoniae 58 by broth microdilution method
Outline: (§2)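 MIC by CLSI broth microdilution. In the streptococcal medium, 5% horse serum replaced lysed blood. Compounds were tested as two-fold serial dilutions. Strains were first grown on Columbia agar with 5% sheep blood. The MIC was read as the lowest concentration inhibiting growth.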

[5] = test system: Streptococcus pneumoniae; assay: Antibacterial activity against inducible resistance to macrolide and constitutive resistance to lincosamide Streptococcus pneumoniae 134 GR M by broth microdilution method; outline: as §2
[6] = test system: Streptococcus pyogenes; assay: Antibacterial activity against constitutive MLS resistance sStreptococcus pyogenes 166 GR-Micro by broth microdilution method; outline: as §2
[7] = test system: Streptococcus pyogenes; assay: Antibacterial activity against efflux-mediated macrolide-resistance Streptococcus pyogenes 2 Finland by broth microdilution method; outline: as §2
[8] = test system: Streptococcus pneumoniae; assay: Antibacterial activity against efflux-mediated macrolide-resistance Streptococcus pneumoniae Ci137 by broth microdilution method; outline: as §2

| Structure (SMILES) | MIC [1] | MIC [2] | MIC [3] | MIC [4] | MIC [5] | MIC [6] | MIC [7] | MIC [8] |
| --- | --- | --- | --- | --- | --- | --- | --- | --- |
| CC[C@H]1OC(=O)[C@H](C)[C@@H](O[C@H]2C[C@@](C)(OC)[C@@H](OC(=O)CCNCCCCNc3ccc4c(=O)c(C(=O)O)cn(C)c4c3)[C@H](C)O2)[C@H](C)[C@@H](O[C@@H]2O[C@H](C)C[C@H](N(C)C)[C@H]2O)[C@](C)(O)C[C@@H](C)CN(C)[C@H](C)[C@@H](O)[C@]1(C)O | 8 µg/mL (≈ 7.32 µM) | 16 µg/mL (≈ 14.6 µM) | > 64 µg/mL | 32 µg/mL (≈ 29.3 µM) | 32 µg/mL (≈ 29.3 µM) | 8 µg/mL (≈ 7.32 µM) | 4 µg/mL (≈ 3.66 µM) | 2 µg/mL (≈ 1.83 µM) |
| CC[C@H]1OC(=O)[C@H](C)[C@@H](O[C@H]2C[C@@](C)(OC)[C@@H](OC(=O)CCNCCCCNc3ccc4c(=O)c(C(=O)O)cn(CC)c4c3)[C@H](C)O2)[C@H](C)[C@@H](O[C@@H]2O[C@H](C)C[C@H](N(C)C)[C@H]2O)[C@](C)(O)C[C@@H](C)CN(C)[C@H](C)[C@@H](O)[C@]1(C)O | 4 µg/mL (≈ 3.62 µM) | > 32 µg/mL | > 32 µg/mL | 2 µg/mL (≈ 1.81 µM) | 8 µg/mL (≈ 7.23 µM) | 8 µg/mL (≈ 7.23 µM) | 8 µg/mL (≈ 7.23 µM) | 1 µg/mL (≈ 0.904 µM) |
| CC[C@H]1OC(=O)[C@H](C)[C@@H](O[C@H]2C[C@@](C)(OC)[C@@H](OC(=O)CCNCCCCNc3ccc4c(=O)c(C(=O)O)cn(C5CC5)c4c3)[C@H](C)O2)[C@H](C)[C@@H](O[C@@H]2O[C@H](C)C[C@H](N(C)C)[C@H]2O)[C@](C)(O)C[C@@H](C)CN(C)[C@H](C)[C@@H](O)[C@]1(C)O | 2 µg/mL (≈ 1.79 µM) | 8 µg/mL (≈ 7.15 µM) | 8 µg/mL (≈ 7.15 µM) | 4 µg/mL (≈ 3.58 µM) | 8 µg/mL (≈ 7.15 µM) | 4 µg/mL (≈ 3.58 µM) | 1 µg/mL (≈ 0.894 µM) | 0.5 µg/mL (≈ 0.447 µM) |
| CC[C@H]1OC(=O)[C@H](C)[C@@H](O[C@H]2C[C@@](C)(OC)[C@@H](OC(=O)CCNCCNc3cc4c(=O)c(C(=O)O)cn(C5CC5)c4cc3Cl)[C@H](C)O2)[C@H](C)[C@@H](O[C@@H]2O[C@H](C)C[C@H](N(C)C)[C@H]2O)[C@](C)(O)C[C@@H](C)CN(C)[C@H](C)[C@@H](O)[C@]1(C)O | 0.25 µg/mL (≈ 0.222 µM) | 1 µg/mL (≈ 0.889 µM) | 0.5 µg/mL (≈ 0.445 µM) | ≤ 0.125 µg/mL | ≤ 0.125 µg/mL | ≤ 0.125 µg/mL | ≤ 0.125 µg/mL | ≤ 0.125 µg/mL |
| CC[C@H]1OC(=O)[C@H](C)[C@@H](O[C@H]2C[C@@](C)(OC)[C@@H](OC(=O)CCNCCNc3cc4c(cc3F)c(=O)c(C(=O)O)cn4C3CC3)[C@H](C)O2)[C@H](C)[C@@H](O[C@@H]2O[C@H](C)C[C@H](N(C)C)[C@H]2O)[C@](C)(O)C[C@@H](C)CN(C)[C@H](C)[C@@H](O)[C@]1(C)O | 0.5 µg/mL (≈ 0.451 µM) | 2 µg/mL (≈ 1.8 µM) | 0.5 µg/mL (≈ 0.451 µM) | 0.25 µg/mL (≈ 0.226 µM) | 1 µg/mL (≈ 0.902 µM) | 2 µg/mL (≈ 1.8 µM) | 1 µg/mL (≈ 0.902 µM) | 0.25 µg/mL (≈ 0.226 µM) |
| CC[C@H]1OC(=O)[C@H](C)[C@@H](O[C@H]2C[C@@](C)(OC)[C@@H](OC(=O)CCNCCNc3cc4c(=O)c(C(=O)OC)cn(C5CC5)c4cc3Cl)[C@H](C)O2)[C@H](C)[C@@H](O[C@@H]2O[C@H](C)C[C@H](N(C)C)[C@H]2O)[C@](C)(O)C[C@@H](C)CN(C)[C@H](C)[C@@H](O)[C@]1(C)O | 8 µg/mL (≈ 7.02 µM) | 8 µg/mL (≈ 7.02 µM) | > 64 µg/mL | ≤ 0.125 µg/mL | ≤ 0.125 µg/mL | ≤ 0.125 µg/mL | ≤ 0.125 µg/mL | ≤ 0.125 µg/mL |
| CC[C@H]1OC(=O)[C@H](C)[C@@H](O[C@H]2C[C@@](C)(OC)[C@@H](OC(=O)CCNCCNc3ccc4c(c3)c(=O)c(C(=O)O)cn4C3CC3)[C@H](C)O2)[C@H](C)[C@@H](O[C@@H]2O[C@H](C)C[C@H](N(C)C)[C@H]2O)[C@](C)(O)C[C@@H](C)CN(C)[C@H](C)[C@@H](O)[C@]1(C)O | 1 µg/mL (≈ 0.917 µM) | 4 µg/mL (≈ 3.67 µM) | 1 µg/mL (≈ 0.917 µM) | ≤ 0.125 µg/mL | ≤ 0.125 µg/mL | ≤ 0.125 µg/mL | ≤ 0.125 µg/mL | ≤ 0.125 µg/mL |
| CC[C@H]1OC(=O)[C@H](C)[C@@H](O[C@H]2C[C@@](C)(OC)[C@@H](OC(=O)CCN(C)CCNc3cc4c(=O)c(C(=O)O)cn(C5CC5)c4cc3Cl)[C@H](C)O2)[C@H](C)[C@@H](O[C@@H]2O[C@H](C)C[C@H](N(C)C)[C@H]2O)[C@](C)(O)C[C@@H](C)CN(C)[C@H](C)[C@@H](O)[C@]1(C)O | 0.5 µg/mL (≈ 0.439 µM) | 1 µg/mL (≈ 0.878 µM) | 0.5 µg/mL (≈ 0.439 µM) | ≤ 0.125 µg/mL | ≤ 0.125 µg/mL | ≤ 0.125 µg/mL | ≤ 0.125 µg/mL | ≤ 0.125 µg/mL |
